Reference: ChEMBL document CHEMBL1125457, “Inhibitors of acyl-CoA:cholesterol acyltransferase. 1. Identification and structure-activity relationships of a novel series of fatty acid anilide hypocholesterolemic agents” (J Med Chem, 1992)

Tests used:
[1] = species: Rattus norvegicus; experiment: Percent change in high density lipoprotein (HDL-cholesterol in cholesterol-fed rats.; format: functional
Summary of the method: (§1)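 Rats fed ad libitum for 1 week on a diet with peanut oil (5.5%), cholesterol (1.5%) and cholic acid (0.3%), with compound mixed in at 0.05% of the diet. Sacrificed in the fed state. Plasma total and/or HDL cholesterol measured as percent change versus cholesterol-fed controls. Significance by ANOVA followed by Fisher's multiple range test, p < 0.05.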

[2] = species: Rattus norvegicus; experiment: Percent change in total cholesterol (TC) in cholic acid (0.3%) -cholesterol (1.5%) -peanut oil(5.5%) -fed rats.; format: functional; summary of the method: as §1
[3] = molecular target: T1, O-acyltransferase (Oryctolagus cuniculus, UniProt G1SFD9); experiment: In vitro inhibition of acyl coenzyme A:cholesterol acyltransferase, in intestinal microsomes isolated from cholesterol-fed rabbits; parameters: species or system Intestine
T1 sequence (G1SFD9 1-524): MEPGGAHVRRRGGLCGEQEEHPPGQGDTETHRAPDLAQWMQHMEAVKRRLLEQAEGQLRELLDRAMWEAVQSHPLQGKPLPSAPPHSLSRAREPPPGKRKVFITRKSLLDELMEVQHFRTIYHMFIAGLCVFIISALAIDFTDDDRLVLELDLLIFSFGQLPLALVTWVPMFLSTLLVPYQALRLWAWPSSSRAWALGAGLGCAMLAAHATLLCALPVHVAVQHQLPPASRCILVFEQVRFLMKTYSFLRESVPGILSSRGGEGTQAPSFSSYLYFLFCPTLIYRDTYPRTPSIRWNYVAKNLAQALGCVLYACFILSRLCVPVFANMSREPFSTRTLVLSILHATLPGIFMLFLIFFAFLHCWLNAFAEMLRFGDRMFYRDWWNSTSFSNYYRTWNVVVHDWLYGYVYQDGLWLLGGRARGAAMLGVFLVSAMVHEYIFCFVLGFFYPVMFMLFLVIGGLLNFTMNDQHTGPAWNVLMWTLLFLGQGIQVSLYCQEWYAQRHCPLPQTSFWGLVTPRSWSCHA
Summary of the method: (§2)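 Rabbit intestinal mucosa scraped, washed, homogenized in phosphate/KCl/EDTA/sucrose buffer; microsomes pelleted at 100000g and stored at -70 °C. Microsomes (0.3 mg protein) with BSA (0.5 mg) and inhibitor in DMSO/Tween-20 preincubated 5 min at 37 °C. [1-14C]oleoyl-CoA (10 nmol, 0.05 μCi) then added for 5 min. Cholesteryl oleate extracted, separated by TLC and counted by scintillation. Four dilutions per compound, in triplicate.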

[4] = molecular target: T1, O-acyltransferase; experiment: Tested in vitro to inhibit Acyl coenzyme A:cholesterol acyltransferase in intestinal microsomes isolated from cholesterol-fed rabbits.; parameters: species or system Intestine; summary of the method: as §2

SMILES | Change [1] | Change [2] | IC50 [3] | IC50 [4]
CCCCCCCC(C)(C)C(=O)Nc1c(OC)cc(OC)cc1OC | 2% | -13% | 0.18 µM | 
CCCCCCCCCCC(C)(C)C(=O)Nc1c(OC)cc(OC)cc1OCCCCCCC |  |  | 0.14 µM | 
CCCCCCCC/C=C/CCCCCCCC(=O)Nc1c(C)cccc1OC |  | -30% | 0.02 µM | 
CCCCCCCCCCC(C)(C)C(=O)Nc1c(C(C)C)cccc1C(C)C |  |  | 0.21 µM | 
CCCCCCCCCCCCC(C)C(=O)Nc1c(OC)cc(OC)cc1OC (configuration not stated) |  | -39% |  | 
CCCCCCCC/C=C/CCCCCCCC(=O)Nc1cc(Cl)c(OC)cc1OC |  | -7% | 0.52 µM | 
CCCCCCCCCCC(C)(C)C(=O)Nc1c(C)cccc1OCC |  |  | 0.18 µM | 
CCCCCCCCCCC(C)(C)C(=O)Nc1c(C)cc(C)cc1C |  |  | 0.194 µM | 
CCCCCCCC/C=C/CCCCCCCC(=O)Nc1cccc(C(=O)OC)c1C |  |  | > 5 µM | 
CCCCCCCCCCCCC(CC)C(=O)Nc1c(OC)cc(OC)cc1OC (configuration not stated) |  | -11% | 0.052 µM | 
CCCCCCCCCCCCC(C)(C)C(=O)Nc1c(OC)cc(OC)cc1OC | 19% | -45% | 0.063 µM | 
CCCCCCCCCCC1(C(=O)Nc2c(OC)cc(OC)cc2OC)CCCCC1 |  | -43% | 0.07 µM | 
CCCCCCCC/C=C/CCCCCCCC(=O)Nc1cccc(C)c1[N+](=O)[O-] |  |  | 12 µM | 
CCCCCCCCCCC(C)(C)C(=O)Nc1c(C)cc(Br)cc1C |  |  | 0.41 µM | 
CCCCCCCCCCC(C)(C)C(=O)Nc1c(F)cc(F)cc1F |  |  | 0.26 µM | 
CCCCCCCCCCCCCCC1(C(=O)Nc2c(OC)cc(OC)cc2OC)CC1 | 16% | -43% | 0.049 µM | 
CCCCCCCC/C=C/CCCCCCCC(=O)Nc1ccccc1-c1ccccc1 |  |  | 0.91 µM | 
CCCCCCCCCCC(C)(C)C(=O)Nc1c(CC)cccc1CC |  |  | 0.39 µM | 
CCCCCCCCCCC(C)(C)C(=O)Nc1c(OC)cc(OC)cc1OCC(=O)O |  |  | > 1 µM | 
CCCCCCCCCC(C)(C)C(=O)Nc1c(OC)cc(OC)cc1OC | 86% | -53% |  | 0.059 µM
CCCCCCCC/C=C/CCCCCCCC(=O)Nc1c(OC)cc(OC)cc1OC |  | -38% |  | 0.051 µM
CCCCCCCC/C=C/CCCCCCCC(=O)Nc1c(C)cccc1C(C)C |  | -45% | 0.023 µM | 
CCCCCCCCCCCCCCC(C)(C)C(=O)Nc1c(OC)cc(OC)cc1OC | 26% | -55% | 0.044 µM | 
CCCCCCCCC(C)(C)C(=O)Nc1c(OC)cc(OC)cc1OC | 53% | -43% | 0.059 µM | 
CCCCCCCC/C=C/CCCCCCCC(=O)Nc1c(C(C)C)cccc1C(C)C |  | -21% | 0.007 µM | 

SMILES | Change [1] | Change [2] | IC50 [3] | IC50 [4]
CCCCCCCCCCC(C)C(=O)Nc1c(OC)cc(OC)cc1OC (configuration not stated) |  |  |  | 0.09 µM
CCCCCCCC/C=C/CCCCCCCC(=O)Nc1ccccc1C(=O)c1ccccc1 |  |  | > 10 µM | 
CCCCCCCC/C=C/CCCCCCCC(=O)Nc1ccccc1Cl |  |  | 75 µM | 
CCCCCCCC/C=C/CCCCCCCC(=O)Nc1ccc(CC(=O)OCC)c(C)c1 |  | -10% | 3 µM | 
CCCCCCCC/C=C/CCCCCCCC(=O)Nc1cc(C(=O)OC)ccc1OC |  |  | 0.43 µM | 
CCCCCCCCCCCCCCCC(=O)Nc1c(OC)cc(OC)cc1OC |  | -38% | 0.054 µM | 
CCCCCCCC/C=C/CCCCCCCC(=O)Nc1cc(OC)c(OC)cc1OC |  |  | 1.1 µM | 
CCCCCCCCCCC(C)(C)C(=O)Nc1cc(C(=O)OC)ccc1OC |  |  | 0.13 µM | 
CCCCCCCC/C=C/CCCCCCC(C)C(=O)Nc1c(OC)cc(OC)cc1OC (configuration not stated) |  | -40% | 0.036 µM | 
CCCCCCCC/C=C/CCCCCCCC(=O)Nc1cccc2c1CCCC2 |  |  | 0.35 µM | 
CCCCCCCCCCCCCCC(C)C(=O)Nc1c(OC)cc(OC)cc1OC (configuration not stated) |  |  | 0.031 µM | 
CCCCCCCCCCCCCCCCC(C)(C)C(=O)Nc1c(OC)cc(OC)cc1OC | 13% | -34% | 0.087 µM | 
CCCCCCCCCCCCCCCCCC(=O)Nc1c(OC)cc(OC)cc1OC | 31% | -11% | 0.052 µM | 
CCCCCCCCCCC(C)(C)C(=O)Nc1ccc(C)cc1C |  |  | 0.68 µM | 
CCCCCCCCCCCCCC(=O)Nc1c(OC)cc(OC)cc1OC |  | -44% | 0.19 µM | 
CCCCCCCCCCC(C)(C)C(=O)Nc1c(C)cccc1C |  |  | 1.3 µM | 
CCCCCCCCCCC1(C(=O)Nc2c(OC)cc(OC)cc2OC)CCCCCC1 | 9% | -42% | 0.093 µM | 
CCCCCCCCCCCCC1(C(=O)Nc2c(OC)cc(OC)cc2OC)CC1 | 27% | -40% | 0.058 µM | 
CCCCCCCCCCC(C)(C)C(=O)Nc1ccc(C)c(C)c1 |  |  | 1.66 µM | 
CCCCCCCC/C=C/CCCCCCCC(=O)Nc1c(CC)cccc1CC |  | -51% | 0.017 µM | 
CCCCCCCCCCC(CC)C(=O)Nc1c(OC)cc(OC)cc1OC (configuration not stated) |  |  |  | 0.073 µM
CCCCCCCC/C=C/CCCCCCCC(=O)Nc1ccccc1C(C)C |  |  | 0.6 µM | 
CCCCCCCC/C=C/CCCCCCCC(=O)Nc1ccc(F)cc1F |  | -19% | 32 µM | 
CCCCCCCC/C=C/CCCCCCCC(=O)Nc1c(O)cc(OC)cc1OC |  |  | 0.15 µM | 
CCCCCCCCCCC(C)(C)C(=O)Nc1c(O)cc(OC)cc1OC |  |  | 0.59 µM | 

SMILES | Change [1] | Change [2] | IC50 [3] | IC50 [4]
CCCCCCCCCCC(CC)(CC)C(=O)Nc1c(OC)cc(OC)cc1OC |  |  | 0.097 µM | 
CCCCCCCC/C=C/CCCCCCCC(=O)Nc1cc(C(=O)OC)c(C)cc1C |  | -41% | 0.06 µM | 
CCCCCCCCCCC1(C(=O)Nc2c(OC)cc(OC)cc2OC)CCC1 | 73% | -57% | 0.039 µM | 
CCCCCCCCCCC(C)(C)C(=O)Nc1c(OC)cc(OC)cc1OCC(=O)OC |  |  | 2.3 µM | 
CCCCCCCCCCC(C)(C)C(=O)Nc1c(C)cccc1C(C)C |  |  | 0.24 µM | 
CCCCCCCC/C=C/CCCCCCCC(=O)Nc1c(C)cccc1OCC |  | -45% | 0.015 µM | 
CCCCCCCC/C=C/CCCCCCCC(=O)Nc1ccccc1CC |  |  | 1.2 µM | 
CCCCCCCC/C=C/CCCCCCC(C)(C)C(=O)Nc1c(OC)cc(OC)cc1OC |  | -60% | 0.044 µM | 
CCCCCCCC/C=C/CCCCCCCC(=O)Nc1ccc(OC)c(OC)c1 |  |  |  | 4.5 µM
CCCCCCCCCCC(C)(C)C(=O)Nc1c(C)cccc1Cl |  |  | 0.75 µM | 
CCCCCCCCCCC(C)(C)C(=O)Nc1c(C)cccc1OC |  |  | 0.21 µM | 
CCCCCCCC/C=C/CCCCCCCC(=O)Nc1c(Cl)cc(Cl)cc1Cl |  | -44% | 0.03 µM | 
CCCCCCCC/C=C/CCCCCCCC(=O)Nc1ccc(C)cc1C(=O)OC |  |  | 9.2 µM | 
C=C(CCCCCCCCCC)C(=O)Nc1c(OC)cc(OC)cc1OC |  |  | 0.2 µM | 
CCCCCCCC/C=C/CCCCCCCC(=O)Nc1c(F)cc(F)cc1F |  | 2% |  | 6.3 µM
CCCCCCCC/C=C/CCCCCCCC(=O)Nc1ccccc1OC |  |  | 8 µM | 
CCCCCCCC/C=C/CCCCCCCC(=O)Nc1c(C)cc(C)cc1C |  | -27% | 0.7 µM | 
CCCCCCCCCCC1(C(=O)Nc2c(OC)cc(OC)cc2OC)CCCC1 | 45% | -67% | 0.032 µM | 
CCCCCCCC/C=C/CCCCCCCC(=O)Nc1cc(C(=O)OC)c(OC)cc1OC |  |  | 1.1 µM | 
CCCCCCCC/C=C/CCCCCCCC(=O)Nc1ccc(OC)cc1OC |  |  | 3 µM | 
CCCCCCCCCCCCCCC(=O)Nc1c(OC)cc(OC)cc1OC |  |  | 0.065 µM | 
CCCCCCCC/C=C\CCCCCCCC(=O)Nc1c(C)cccc1C |  | -38% |  | 0.043 µM
CCCCCCCCCCC(C)(C)C(=O)Nc1c(OC)cc(OC)cc1OC [CL-976] | 94% |  |  | 
